Assay results: ChEMBL document CHEMBL1140794, “Discovery of 3-aryl-3-methyl-1H-quinoline-2,4-diones as a new class of selective 5-HT6 receptor antagonists” (Bioorg Med Chem Lett, 2008)
Blank lines part the entries; values can stand above or below the compound they belong to.

Columns and labels:
[1] = target: T1, 5-hydroxytryptamine receptor 6 (Homo sapiens, UniProt P50406); assay: Displacement of [3H]LSD from human cloned 5HT6 receptor expressed in HEK293 cells; assay type: cell-based
[2] = target: D(1A) dopamine receptor (Homo sapiens, UniProt P21728); assay: Displacement of [3H]SCH-23390 from human cloned dopamine D1 receptor
Chain of D(1A) dopamine receptor (P21728 whole entry): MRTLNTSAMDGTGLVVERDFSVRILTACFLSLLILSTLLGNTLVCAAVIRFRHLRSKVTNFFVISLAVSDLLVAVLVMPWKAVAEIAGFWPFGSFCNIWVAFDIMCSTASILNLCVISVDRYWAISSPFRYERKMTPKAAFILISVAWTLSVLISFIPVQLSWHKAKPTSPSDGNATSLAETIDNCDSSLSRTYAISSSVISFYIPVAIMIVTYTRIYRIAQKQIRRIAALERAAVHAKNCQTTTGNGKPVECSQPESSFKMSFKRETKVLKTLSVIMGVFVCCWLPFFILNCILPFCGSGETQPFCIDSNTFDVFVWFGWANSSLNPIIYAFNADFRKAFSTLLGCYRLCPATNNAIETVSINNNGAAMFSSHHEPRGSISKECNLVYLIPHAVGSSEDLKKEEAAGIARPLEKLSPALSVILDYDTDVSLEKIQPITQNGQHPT

[3] = target: T2, D(4) dopamine receptor (Homo sapiens, UniProt P21917); assay: Displacement of [3H]spiperone from human cloned dopamine D4 receptor
T2 sequence (P21917 whole entry): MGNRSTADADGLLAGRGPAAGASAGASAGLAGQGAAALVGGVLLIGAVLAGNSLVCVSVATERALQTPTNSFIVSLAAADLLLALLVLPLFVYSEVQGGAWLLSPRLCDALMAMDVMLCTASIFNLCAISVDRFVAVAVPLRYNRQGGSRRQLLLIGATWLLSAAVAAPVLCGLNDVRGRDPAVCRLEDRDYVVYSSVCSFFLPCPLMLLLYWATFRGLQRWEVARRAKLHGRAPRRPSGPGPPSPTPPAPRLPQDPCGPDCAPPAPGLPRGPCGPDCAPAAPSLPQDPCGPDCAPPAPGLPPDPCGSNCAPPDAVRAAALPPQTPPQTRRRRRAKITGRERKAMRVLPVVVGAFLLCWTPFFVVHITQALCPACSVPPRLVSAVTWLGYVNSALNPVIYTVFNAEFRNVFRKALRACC

[4] = target: 5-hydroxytryptamine receptor 2A (Homo sapiens, UniProt P28223); assay: Displacement of [3H]ketanserin from human cloned 5HT2A receptor
Chain of 5-hydroxytryptamine receptor 2A (P28223 whole entry): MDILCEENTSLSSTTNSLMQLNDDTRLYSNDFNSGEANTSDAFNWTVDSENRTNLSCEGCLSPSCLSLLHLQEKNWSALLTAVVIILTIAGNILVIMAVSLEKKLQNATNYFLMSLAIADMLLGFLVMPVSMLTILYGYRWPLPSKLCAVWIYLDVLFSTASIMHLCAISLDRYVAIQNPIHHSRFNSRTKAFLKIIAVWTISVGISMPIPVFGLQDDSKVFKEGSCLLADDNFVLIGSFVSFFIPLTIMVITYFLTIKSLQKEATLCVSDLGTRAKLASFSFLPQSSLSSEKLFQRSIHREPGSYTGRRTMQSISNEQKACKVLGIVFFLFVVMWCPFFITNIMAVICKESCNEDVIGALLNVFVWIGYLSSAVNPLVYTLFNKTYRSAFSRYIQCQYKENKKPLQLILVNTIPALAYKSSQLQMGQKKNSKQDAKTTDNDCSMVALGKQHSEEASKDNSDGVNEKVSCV

[5] = target: 5-hydroxytryptamine receptor 7 (Homo sapiens, UniProt P34969); assay: Displacement of [3H]LSD from human cloned 5HT7 receptor
Chain of 5-hydroxytryptamine receptor 7 (P34969 whole entry): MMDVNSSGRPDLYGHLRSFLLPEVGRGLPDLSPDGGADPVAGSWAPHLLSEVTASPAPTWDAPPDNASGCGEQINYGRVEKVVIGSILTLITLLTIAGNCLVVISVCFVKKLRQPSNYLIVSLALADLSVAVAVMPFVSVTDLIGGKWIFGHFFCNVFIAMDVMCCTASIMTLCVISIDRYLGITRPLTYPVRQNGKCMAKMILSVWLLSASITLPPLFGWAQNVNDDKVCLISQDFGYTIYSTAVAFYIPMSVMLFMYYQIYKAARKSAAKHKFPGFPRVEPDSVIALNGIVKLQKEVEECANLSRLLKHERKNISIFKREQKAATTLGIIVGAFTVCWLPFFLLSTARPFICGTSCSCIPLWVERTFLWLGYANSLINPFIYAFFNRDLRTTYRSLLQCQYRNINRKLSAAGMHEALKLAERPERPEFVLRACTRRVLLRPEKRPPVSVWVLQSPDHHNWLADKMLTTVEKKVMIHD

[6] = target: D(2) dopamine receptor (Homo sapiens, UniProt P14416); assay: Displacement of [3H]spiperone from human cloned dopamine D2 receptor
Chain of D(2) dopamine receptor (P14416 whole entry): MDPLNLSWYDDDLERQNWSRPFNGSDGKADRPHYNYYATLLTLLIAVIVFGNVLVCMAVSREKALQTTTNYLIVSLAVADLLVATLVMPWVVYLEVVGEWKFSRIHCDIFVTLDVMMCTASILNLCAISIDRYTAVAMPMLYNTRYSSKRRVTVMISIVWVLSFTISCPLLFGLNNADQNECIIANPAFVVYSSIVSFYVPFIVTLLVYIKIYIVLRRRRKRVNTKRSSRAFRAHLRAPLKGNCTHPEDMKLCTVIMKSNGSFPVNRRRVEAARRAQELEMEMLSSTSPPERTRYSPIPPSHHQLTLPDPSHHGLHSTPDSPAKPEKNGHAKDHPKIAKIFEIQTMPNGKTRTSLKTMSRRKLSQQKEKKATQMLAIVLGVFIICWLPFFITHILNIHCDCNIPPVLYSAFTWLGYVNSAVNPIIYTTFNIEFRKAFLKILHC

[7] = target: T3, 5-hydroxytryptamine receptor 2C (Homo sapiens, UniProt P28335); assay: Displacement of [3H]mesulergine from human cloned 5HT2C receptor
T3 sequence (P28335 whole entry): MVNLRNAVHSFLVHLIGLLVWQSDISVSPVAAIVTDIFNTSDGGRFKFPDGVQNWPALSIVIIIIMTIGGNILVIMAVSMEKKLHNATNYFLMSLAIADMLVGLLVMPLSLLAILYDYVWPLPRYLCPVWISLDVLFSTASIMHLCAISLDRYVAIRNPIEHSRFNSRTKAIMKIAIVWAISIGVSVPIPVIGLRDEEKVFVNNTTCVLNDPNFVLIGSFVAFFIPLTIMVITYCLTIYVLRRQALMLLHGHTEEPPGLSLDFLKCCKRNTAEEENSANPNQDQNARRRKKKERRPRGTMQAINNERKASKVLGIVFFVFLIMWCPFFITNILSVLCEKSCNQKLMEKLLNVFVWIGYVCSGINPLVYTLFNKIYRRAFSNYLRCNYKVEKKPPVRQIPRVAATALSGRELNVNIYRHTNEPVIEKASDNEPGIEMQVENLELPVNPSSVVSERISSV

[8] = target: D(3) dopamine receptor (Homo sapiens, UniProt P35462); assay: Displacement of [3H]spiperone from human cloned dopamine D3 receptor
Chain of D(3) dopamine receptor (P35462 whole entry): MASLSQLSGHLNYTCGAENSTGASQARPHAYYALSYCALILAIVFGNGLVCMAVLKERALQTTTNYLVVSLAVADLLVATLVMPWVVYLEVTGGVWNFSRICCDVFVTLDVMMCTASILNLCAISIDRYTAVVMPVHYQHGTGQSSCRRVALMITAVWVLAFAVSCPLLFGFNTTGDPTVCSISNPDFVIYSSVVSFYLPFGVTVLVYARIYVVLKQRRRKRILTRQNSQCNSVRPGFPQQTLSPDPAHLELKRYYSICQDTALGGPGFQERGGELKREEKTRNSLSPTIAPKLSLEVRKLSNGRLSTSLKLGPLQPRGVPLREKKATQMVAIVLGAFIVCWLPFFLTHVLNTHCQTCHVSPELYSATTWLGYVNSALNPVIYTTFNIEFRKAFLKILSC

[9] = target: T4, 5-hydroxytryptamine receptor 1A (Homo sapiens, UniProt P08908); assay: Displacement of [3H]8-OH-DPAT from human cloned 5HT1A receptor
T4 sequence (P08908 whole entry): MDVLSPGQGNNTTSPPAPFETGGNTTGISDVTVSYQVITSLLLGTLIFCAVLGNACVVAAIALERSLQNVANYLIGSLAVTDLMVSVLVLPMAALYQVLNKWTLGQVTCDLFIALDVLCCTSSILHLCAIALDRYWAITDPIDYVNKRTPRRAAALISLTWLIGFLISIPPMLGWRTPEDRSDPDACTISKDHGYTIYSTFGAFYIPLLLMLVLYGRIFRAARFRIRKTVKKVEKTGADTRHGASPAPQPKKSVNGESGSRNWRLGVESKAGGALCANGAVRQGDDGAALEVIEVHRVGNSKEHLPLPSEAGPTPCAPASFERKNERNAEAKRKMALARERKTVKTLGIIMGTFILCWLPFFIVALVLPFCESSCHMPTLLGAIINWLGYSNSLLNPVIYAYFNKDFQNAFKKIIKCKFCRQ

[10] = target: T1, 5-hydroxytryptamine receptor 6; assay: Antagonist activity at human cloned 5HT6 receptor expressed in HeLa cells assessed as inhibition of 5-HT-stimulated cAMP accumulation after 20 mins by enzyme-immunoassay; assay type: functional, cell-based
Procedure, shortened: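 […] and test compounds were added to HBSS (pH 7.4) containing 1 mM MgCl₂, 1 mM CaCl₂ and 1-methyl-3-isobutylxanthine (IBMX) at 100. After 20 min at 37 °C, intracellular cAMP was measured by enzyme immunoassay. Compounds that inhibited 5-HT-stimulated cAMP accumulation were classed as antagonists.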

T1 sequence (P50406 whole entry): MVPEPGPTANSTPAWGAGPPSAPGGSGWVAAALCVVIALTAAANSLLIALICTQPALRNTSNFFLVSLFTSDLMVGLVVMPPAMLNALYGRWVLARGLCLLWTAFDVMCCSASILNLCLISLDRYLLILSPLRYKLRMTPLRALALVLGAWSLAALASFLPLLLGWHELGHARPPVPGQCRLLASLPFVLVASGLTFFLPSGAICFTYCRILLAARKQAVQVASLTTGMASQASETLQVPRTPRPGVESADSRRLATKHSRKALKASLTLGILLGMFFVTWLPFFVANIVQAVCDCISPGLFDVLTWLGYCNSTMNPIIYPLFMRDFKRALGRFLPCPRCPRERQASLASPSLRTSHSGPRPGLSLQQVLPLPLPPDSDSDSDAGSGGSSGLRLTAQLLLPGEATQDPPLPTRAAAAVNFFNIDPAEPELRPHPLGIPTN

Structure (SMILES): CN(C)c1cc(Cl)c2c(c1)NC(=O)C(C)(c1ccccc1)C2=O (stereo not drawn)
Ki [1]: 715 nM

Structure (SMILES): CC1(c2ccc(Cl)cc2)C(=O)Nc2cc(Cl)cc(Cl)c2C1=O (stereo not drawn)
Ki [1]: 877 nM

Structure (SMILES): CC1(c2ccc(I)cc2)C(=O)Nc2cc(Cl)cc(Cl)c2C1=O (stereo not drawn)
Ki [1]: 952 nM

Structure (SMILES): COc1ccc(C2(C)C(=O)Nc3cc(Cl)cc(Cl)c3C2=O)cc1[N+](=O)[O-] (stereo not drawn)
Ki [1]: > 1000 nM

Structure (SMILES): CC1(c2ccccc2)C(=O)Nc2cc(Cl)c(Cl)cc2C1=O (stereo not drawn)
Ki [1]: > 1000 nM

Structure (SMILES): CC1(c2ccccc2)C(=O)Nc2c(Br)cc(Br)cc2C1=O (stereo not drawn)
Ki [1]: > 1000 nM

Structure (SMILES): CC1(c2ccc(O)c([N+](=O)[O-])c2)C(=O)Nc2cc(Cl)cc(Cl)c2C1=O (stereo not drawn)
Ki [1]: > 1000 nM

Structure (SMILES): COc1ccc([C@@]2(C)C(=O)Nc3cc(Cl)cc(Cl)c3C2=O)cc1
Ki [1]: 893 nM

Structure (SMILES): CC1(c2ccccc2)C(=O)Nc2ccccc2C1=O (stereo not drawn)
Ki [1]: > 1000 nM

Structure (SMILES): CC1(c2ccc(OCc3ccccc3)c(Br)c2)C(=O)Nc2cc(Cl)cc(Cl)c2C1=O (stereo not drawn)
Ki [1]: > 1000 nM

Structure (SMILES): CC1(c2ccccc2)C(=O)Nc2cc(Cl)ccc2C1=O (stereo not drawn)
Ki [1]: > 1000 nM

Structure (SMILES): CC1(c2ccc([N+](=O)[O-])cc2)C(=O)Nc2cc(Cl)cc(Cl)c2C1=O (stereo not drawn)
Ki [1]: > 1000 nM

Structure (SMILES): COc1cc2c(c(OC)c1)C(=O)C(C)(c1ccccc1)C(=O)N2 (stereo not drawn)
Ki [1]: 728 nM

Structure (SMILES): COc1ccc(NS(=O)(=O)c2sc3ccc(Cl)cc3c2C)cc1N1CCNCC1
Ki [2]: 120 nM | Ki [3]: 0.13 µM | Ki [4]: 1740 nM | Ki [6]: 0.46 µM | Ki [7]: 0.53 µM

Further compounds by falling Ki [1], results first:

Ki [1]: 512 nM
Structure (SMILES): CNc1cc(NS(=O)(=O)c2ccc(N)cc2)cc(NC)n1

Ki [1]: 346 nM
Structure (SMILES): CN(C)c1ccc(C2(C)C(=O)Nc3cc(Cl)cc(Cl)c3C2=O)cc1 (stereo not drawn)

Ki [1]: 345 nM
Structure (SMILES): COc1cc(Cl)c2c(c1)NC(=O)C(C)(c1ccccc1)C2=O (stereo not drawn)

Ki [1]: 304 nM
Structure (SMILES): CC1(c2ccc(Br)cc2)C(=O)Nc2cc(Cl)cc(Cl)c2C1=O (stereo not drawn)

Ki [1]: 293 nM
Structure (SMILES): COc1ccc([C@]2(C)C(=O)Nc3cc(Cl)cc(Cl)c3C2=O)cc1

Ki [1]: 257 nM
Structure (SMILES): CNc1ccc(C2(C)C(=O)Nc3cc(Cl)cc(Cl)c3C2=O)cc1 (stereo not drawn)

Ki [1]: 197 nM
Structure (SMILES): CC1(c2ccccc2)C(=O)Nc2cc(Br)cc(Br)c2C1=O (stereo not drawn)

Ki [1]: 156 nM
Structure (SMILES): CC1(c2ccc(N)cc2)C(=O)Nc2cc(Cl)cc(Cl)c2C1=O (stereo not drawn)

Ki [1]: 147 nM
Structure (SMILES): COc1ccc(C2(C)C(=O)Nc3cc(Cl)cc(Cl)c3C2=O)cc1 (stereo not drawn)

Ki [2]: 120 nM | Ki [3]: > 10 µM | Ki [4]: 720 nM | Ki [5]: 0.6 µM | Ki [6]: > 10 µM | Ki [7]: > 10 µM | Ki [8]: > 10 µM | Ki [9]: 0.17 µM | Ki [1]: 82.4 nM
Structure (SMILES): CC1(c2cccc(OCc3ccccc3)c2)C(=O)Nc2cc(Cl)cc(Cl)c2C1=O (stereo not drawn)

Ki [1]: 77.5 nM
Structure (SMILES): CC1(c2ccc(O)c(Br)c2)C(=O)Nc2cc(Cl)cc(Cl)c2C1=O (stereo not drawn)

Ki [1]: 73.2 nM
Structure (SMILES): COc1cc(Br)c2c(c1)NC(=O)C(C)(c1ccccc1)C2=O (stereo not drawn)

Ki [2]: > 10000 nM | Ki [3]: > 10 µM | Ki [4]: > 10000 nM | Ki [5]: > 10 µM | Ki [6]: > 10 µM | Ki [7]: > 10 µM | Ki [8]: > 10 µM | Ki [9]: > 10 µM | Ki [1]: 54.7 nM
Structure (SMILES): CC1(c2ccccc2)C(=O)Nc2cc(Cl)cc(Cl)c2C1=O (racemic)

Ki [2]: 1810 nM | Ki [3]: > 10 µM | Ki [4]: > 10000 nM | Ki [5]: > 10 µM | Ki [6]: > 10 µM | Ki [7]: > 10 µM | Ki [8]: > 10 µM | Ki [9]: > 10 µM | Ki [1]: 30.1 nM
Structure (SMILES): CC1(c2cccc(O)c2)C(=O)Nc2cc(Cl)cc(Cl)c2C1=O (stereo not drawn)

Ki [1]: 28.3 nM
Structure (SMILES): CCNc1ccc(C2(C)C(=O)Nc3cc(Cl)cc(Cl)c3C2=O)cc1 (stereo not drawn)

IC50 [10]: 615 nM | Ki [2]: > 10000 nM | Ki [3]: > 10 µM | Ki [4]: > 10000 nM | Ki [5]: > 10 µM | Ki [6]: > 10 µM | Ki [7]: > 10 µM | Ki [8]: > 10 µM | Ki [9]: > 10 µM | Ki [1]: 12.3 nM
Structure (SMILES): CC1(c2ccc(O)cc2)C(=O)Nc2cc(Cl)cc(Cl)c2C1=O (stereo not drawn)

Ki [1]: 9.2 nM
Structure (SMILES): CCN(CC)c1ccc(C2(C)C(=O)Nc3cc(Cl)cc(Cl)c3C2=O)cc1 (stereo not drawn)
